Screens: PubChem, several laboratories
Pf gamet viab – kills late stage P. falciparum gametocytes. 150,000 compounds, 0.065% hits. P. falciparum stage V gametocytes, ATP luminescence, 24 h. inhibition, % at 10.9 µM;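 active = inhibition above the mean plus 3 SD of compounds within the control limits, set per campaign, cut at about 38% in these data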;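 also: 0% = DMSO wells and 100% = medium only without gametocytes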
Calb biofilm kill – mixture kills Candida albicans biofilm cells | C. albicans biofilm persisters + clotrimazole, fluorescence viability; primary screen in compound mixtures of four per well | inhibition, % at 7.6 µM | 120,000 compounds, 0.02% hits | AID 1242;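 active = inhibition above 30.3% in the primary screen of four-compound pools, then above 30% when the compound was retested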;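 also: compounds exposed to preformed 24 h biofilms for 48 h; 0% = untreated biofilm control and 100% = clotrimazole plus chlorhexidine kill blank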
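Test system: C. albicans biofilms. Buffer or medium: RPMI/MOPS medium, pH 7.0. Timing: 48 h compound exposure at 37 °C. Technique: Alamar Blue fluorescence. Evaluation: percent inhibition of biofilm viability.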
ROMK primary – modulators of human ROMK potassium channel. P48048. Tet-inducible ROMK, thallium flux fluorescence; actives lie on both sides. B-score at 10 µM. 130,000 compounds, 2% hits;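 active = signal ratio slope over the read window, or its plate-corrected B-score, at least 3 SD from the plate mean, either direction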;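 also: B-score of the F/F0 ratio slope over 7 to 12 s after thallium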
Target sequence (P48048 whole entry, looked up): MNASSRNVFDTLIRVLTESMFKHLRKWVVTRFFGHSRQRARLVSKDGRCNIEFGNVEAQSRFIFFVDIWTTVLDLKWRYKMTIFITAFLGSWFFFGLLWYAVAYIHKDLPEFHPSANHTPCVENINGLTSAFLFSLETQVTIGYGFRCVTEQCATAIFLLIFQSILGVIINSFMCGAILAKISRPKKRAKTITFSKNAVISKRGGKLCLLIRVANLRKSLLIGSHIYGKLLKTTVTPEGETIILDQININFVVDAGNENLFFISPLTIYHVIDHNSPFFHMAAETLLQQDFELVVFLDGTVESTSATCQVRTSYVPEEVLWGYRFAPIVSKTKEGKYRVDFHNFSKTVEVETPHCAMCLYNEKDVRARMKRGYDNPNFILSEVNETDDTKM
ROMK hit retest – human ROMK channel modulation, retest confirmation; shares compounds with ROMK primary; ROMK thallium flux, fluorescence ratio; stronger effect = lower value; normalized thallium flux (F/F0 slope) at 10 µM; 3,000 compounds, 54% hits; AID 1917;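 active = Flux at 10 µM at least 3 SD below or above vehicle control mean in one or both replicates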
Active calls of the source: *; ? = inconclusive; / = not tested or not shown. This is one part of a sample in which hits are shown more often than they occur.

SMILES | Pf gamet viab | Calb biofilm kill | ROMK primary | ROMK hit retest
CC(C)(C)C1=CC(=Nc2ccccc2N)C=C(C(C)(C)C)C1=O | -15 | 13 | 0.043 | /
C/C(=N/NC(=O)C1CCN(S(=O)(=O)c2ccc(C)cc2)CC1)c1cccc([N+](=O)[O-])c1 | / | 12 | -2.5* | 0.076
Cc1cc(Cl)c(S(=O)(=O)Nc2ccc3c(c2)OCCO3)cc1OCC(=O)NC1CCCCC1 | -3 | / | -3.2* | 0.066*
O=C(Nc1cccc(S(=O)(=O)N2CCOCC2)c1)C1CCCN(C(=O)c2ccc(Cl)cc2)C1 (centres undefined) | 12 | 16 | / | /
CCN1CCN(c2nc3c(c(=O)[nH]c(=O)n3C)n2Cc2ccccc2)CC1 | 7 | / | / | /
COc1cc(F)ccc1S(=O)(=O)N1CCN(C23CC4CC(CC(C4)C2)C3)CC1 | -3 | / | -2.8* | 0.064*
Cc1ccc2oc(=O)n(CCOc3ccccc3)c2c1 | 4 | 9 | -3.5* | 0.057*
Cc1cccc(OCCCCCNCCO)c1 | / | / | -0.0035 | /
Clc1ccc(OCCCNCc2ccccc2)c(Br)c1 | / | / | -3* | 0.064*
CC(C)C(NC(=O)c1ccc2c(c1)OCO2)C(=O)N/N=C/c1cccs1 (centres undefined) | 4 | 12 | -0.73 | /
Cc1ccc(-c2ccc(C#N)c(=O)n2CC(=O)N(C)C)cc1 | -12 | / | / | /
O=C(NCCc1c[nH]c2ccccc12)c1ccco1 | -5 | / | / | /
CCN(CC)c1ccc(/C=N/NC(=O)c2cnccn2)cc1 | -3 | 11 | 3.7* | 0.1*
COc1cc(/C=C/C(=O)O[C@H]2[C@H](O[C@@H]3O[C@@H](C)[C@H](O)[C@@H](O)[C@H]3O)[C@@H](O)[C@H](OCCc3ccc(O)c(OC)c3)O[C@@H]2CO)ccc1O | -13 | / | / | /
O=C1CC(/C=C/c2cccnc2)=Nc2ccccc2N1 | 9 | 9 | 0.82 | /
CCOC(=O)N/N=C/c1cc(C)n(-c2cccc3ccccc23)c1C | 7 | 14 | / | /
O=C(O)c1ccccc1N/N=C/c1c(Sc2nnnn2-c2ccccc2)nc2ccccn2c1=O | 5 | 29 | / | /
CCOc1ccc(CCNC(=O)c2cc(C)nn2-c2ccccc2)cc1 | -5 | 16 | / | /
CC(C)c1nnc(SCC(=O)N2CCN(C(=O)c3ccco3)CC2)n1N | 6 | -2 | 0.85 | /
CC(C)(C)NC(=O)NC(=O)COC(=O)CNC(=O)c1cccc(F)c1 | / | / | -0.72 | /
Cc1oc(S(=O)(=O)N2CCCCC2)cc1NC(=O)Nc1ccc(F)cc1 | 10 | 3 | -1.2 | /
COC1=C/C(=C/c2c(N)n3nc(-c4ccc(C)cc4)sc3nc2=O)C=CC1=O | 6 | 32 | -1.6 | /
O=c1[nH]c(C(Cl)Cl)nc2sc3c(c12)CCN(Cc1ccccc1)C3 | -19 | -1 | -1.1 | /
Cc1ccc(-n2ncc3c(NCc4cccnc4)ncnc32)c(C)c1 | 3 | -4 | -0.21 | 0.066*
O=C(Nc1ccccc1-c1ccccc1)NC1CC2CCCC(C1)N2CCc1ccccc1 (centres undefined) | / | 17 | -3.1* | 0.058*
SMILES | Pf gamet viab | Calb biofilm kill | ROMK primary | ROMK hit retest
Cc1ccc(OCc2nnc(SCc3ccc(C#N)cc3)n2-c2ccc(C)cc2)cc1 | / | / | 1.8 | /
COCCN(C(=S)Nc1cc(C)cc(C)c1)C(C)c1ccco1 (centres undefined) | 0 | 20 | 1.9 | /
Cc1cccc[n+]1CC(=O)/C=C1\N(C)c2ccccc2C1(C)C | 5 | 32 | / | /
COc1ccc(C2=CC(c3ccc(C)cc3)n3nnnc3N2)cc1 (centres undefined) | / | / | -4.4* | ?
CCCS(=O)(=O)c1nnnn1-c1cccc(OC)c1 | / | / | -8.4* | 0.046*
Cc1ccc(NCc2nc(SCC(=O)Nc3ccccc3)n[nH]2)cc1 | 30 | / | / | /
CC1(C)Oc2ccc(C#N)cc2[C@@H](N2CCCC2=O)[C@@H]1O | / | 3 | / | /
CCCNC(=S)N1CCN(C(c2ccccc2)c2ccccc2)CC1 | -6 | -10 | -3.2* | 0.082
Cc1cc(NS(=O)(=O)c2ccc(NC(=O)c3cc4cc(Br)ccc4oc3=O)cc2)no1 | 13 | 5 | -1.2 | /
Cc1nn(-c2c(Cl)cc(Cl)cc2Cl)c(=O)c2ccccc12 | -6 | / | -0.22 | /
COc1ccccc1N1CCN(CCN2C(=O)C3CCCN3C2=O)CC1 (centres undefined) | 7 | / | / | /
CCN1CCc2c(sc(NC(=O)Nc3ccc(Cl)c(Cl)c3)c2C(N)=O)C1 | -5 | 15 | / | /
COc1ccc(C(=O)C[n+]2cn(C(F)F)c3ccccc32)c(F)c1 | -1 | 10 | 0.12 | /
CC1(C)CCc2cc(-c3ccnc(=S)[nH]3)ccc2O1 | 1 | 3 | / | 0.084
CC1CN(S(=O)(=O)c2cccc(C(F)(F)F)c2)CC(C)O1 (centres undefined) | -38 | 12 | / | /
OCCC1CN(Cc2nc(-c3ccccc3)cs2)CCN1CCc1ccccc1 (centres undefined) | -15 | 14 | -3.2 | /
COc1cccc(CC2(CO)CCN(CC3=CC[C@H]4C[C@@H]3C4(C)C)CC2)c1 | 21 | 10 | -0.98 | /
